Data: ChEMBL document CHEMBL4359813, “Synthesis and antimycobacterial activity of imidazo[1,2-b][1,2,4,5]tetrazines” (2019)
≈ marks a conversion by molar mass, not a printed value. Calls of active or inactive are those of the source. The calls are words filed in the database; no cut-off is given here.

Tests used:
[1] = test system: Mycolicibacterium smegmatis MC2 155; assay: Inhibition of STPK in Mycobacterium smegmatis MC2 155 expressing aminoglycoside phophotransferase-8 assessed as growth inhibition at 50 nmol/disk after 18 hrs in presence of kanamycin by paper disk method
[2] = test system: Mycobacterium tuberculosis; assay: Antimycobacterial activity against Mycobacterium tuberculosis H37Rv in liquid medium; format: functional
Procedure, shortened: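 M. tuberculosis H37Rv; MIC determined in liquid medium on the automated Bactec MGIT 960 system.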

[3] = test system: Mycolicibacterium smegmatis; assay: Antimycobacterial activity against Mycobacterium smegmatis MC2 155 in liquid medium after 48 hrs by two-fold serial dilution method; format: functional; conditions: MC2 155, 48 h
Procedure, shortened: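 M. smegmatis mc2 155 grown overnight in Lemco-Tw broth, diluted 1:200 in fresh broth. […] Top wells could carry 4% DMSO. Incubated 48 h at 37 °C with shaking at 250 rpm. MIC is the lowest concentration with no visible growth.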

[4] = test system: Mycolicibacterium smegmatis; assay: Antimycobacterial activity against Mycobacterium smegmatis MC2 155 in solid medium by two-fold serial dilution method; format: functional
Procedure, shortened: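 M290 soybean-casein agar plates carried two-fold compound dilutions, 8–64 or 8–128 µg/ml, some with extra 20 or 25 µg/ml plates.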

[5] = test system: Mycolicibacterium smegmatis; assay: Antimycobacterial activity against Mycobacterium smegmatis atR9 in liquid medium after 48 hrs by two-fold serial dilution method; format: functional; conditions: atR9, 48 h
Procedure, shortened: (§1)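 M. smegmatis resistant mutants were isolated on M290 agar containing 3.5-4× MIC of the test compound at 30°C and resistance was reconfirmed. MIC was then run in Lemco-Tw broth (Tween-80 0.05%). An overnight culture was diluted 1:200, and two-fold serial dilutions in DMSO were added. Plates were incubated at 37°C and 250 rpm for 48 h. MIC was read as the lowest concentration with no visible growth.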

[6] = test system: Mycolicibacterium smegmatis; assay: Antimycobacterial activity against Mycobacterium smegmatis atR14 in liquid medium after 48 hrs by two-fold serial dilution method; format: functional; conditions: atR14, 48 h; procedure, shortened: as §1
[7] = test system: Mycolicibacterium smegmatis; assay: Antimycobacterial activity against Mycobacterium smegmatis atR17 in liquid medium after 48 hrs by two-fold serial dilution method; format: functional; conditions: atR17, 48 h; procedure, shortened: as §1
[8] = test system: Mycolicibacterium smegmatis; assay: Antimycobacterial activity against Mycobacterium smegmatis atR19 in liquid medium after 48 hrs by two-fold serial dilution method; format: functional; conditions: atR19, 48 h; procedure, shortened: as §1
[9] = test system: Mycolicibacterium smegmatis; assay: Antimycobacterial activity against Mycobacterium smegmatis atR1 in liquid medium after 48 hrs by two-fold serial dilution method; format: functional; conditions: atR1, 48 h; procedure, shortened: as §1
[10] = test system: Mycolicibacterium smegmatis; assay: Antimycobacterial activity against Mycobacterium smegmatis atR8 in liquid medium after 48 hrs by two-fold serial dilution method; format: functional; conditions: atR8, 48 h; procedure, shortened: as §1
[11] = test system: Mycolicibacterium smegmatis; assay: Antimycobacterial activity against Mycobacterium smegmatis atR10 in liquid medium after 48 hrs by two-fold serial dilution method; format: functional; conditions: atR10, 48 h; procedure, shortened: as §1
[12] = test system: Mycolicibacterium smegmatis; assay: Antimycobacterial activity against Mycobacterium smegmatis atR11 in liquid medium after 48 hrs by two-fold serial dilution method; format: functional; conditions: atR11, 48 h; procedure, shortened: as §1
[13] = test system: Mycolicibacterium smegmatis; assay: Antimycobacterial activity against Mycobacterium smegmatis atR33 in liquid medium after 48 hrs by two-fold serial dilution method; format: functional; conditions: atR33, 48 h; procedure, shortened: as §1
[14] = test system: Mycolicibacterium smegmatis; assay: Antimycobacterial activity against Mycobacterium smegmatis atR37 in liquid medium after 48 hrs by two-fold serial dilution method; format: functional; conditions: atR37, 48 h; procedure, shortened: as §1
[15] = test system: Mycolicibacterium smegmatis; assay: Antimycobacterial activity against Mycobacterium smegmatis atR40 in liquid medium after 48 hrs by two-fold serial dilution method; format: functional; conditions: atR40, 48 h; procedure, shortened: as §1
[16] = test system: Mycolicibacterium smegmatis; assay: Antimycobacterial activity against Mycobacterium smegmatis atR2 in liquid medium after 48 hrs by two-fold serial dilution method; format: functional; conditions: atR2, 48 h; procedure, shortened: as §1
[17] = test system: Mycolicibacterium smegmatis; assay: Antimycobacterial activity against Mycobacterium smegmatis atR8 assessed as decrease in drug resistance development at 200 nmol/disc after 2 to 3 days by paper disc method; format: functional, organism-based
Procedure, shortened: (§2)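 Drug-resistant M. smegmatis mc2 155 mutants, isolated on M290 agar with 3.5-4× MIC of compound and resistance re-confirmed, grown in Middlebrook 7H9 (OADC, 0.1% Tween-80, 0.4% glycerol) to OD600 1.2. Diluted 1:9:10 culture:water:M290 and poured as top layer on M290 agar. Impregnated paper discs applied; 37 °C for 2–3 days. Halos measured to nearest 1 mm; triplicates, mean ± SD versus control strain.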

[18] = test system: Mycolicibacterium smegmatis; assay: Antimycobacterial activity against Mycobacterium smegmatis atR9 assessed as decrease in drug resistance development at 200 nmol/disc after 2 to 3 days by paper disc method; format: functional, organism-based; procedure, shortened: as §2
[19] = test system: Mycolicibacterium smegmatis; assay: Antimycobacterial activity against Mycobacterium smegmatis atR10 assessed as decrease in drug resistance development at 200 nmol/disc after 2 to 3 days by paper disc method; format: functional, organism-based
Procedure, shortened: (§3)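 Mutant M. smegmatis strains were grown in Middlebrook 7H9/OADC/Tween/glycerol to OD600 1.2. Cultures were diluted 1:9:10 (culture:water:M290) and overlaid on M290 agar. Commercial or impregnated paper discs were applied and plates incubated 2–3 days at 37 °C. Inhibition halos were measured to 1 mm, run in triplicate, mean ± SD.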

[20] = test system: Mycolicibacterium smegmatis; assay: Antimycobacterial activity against Mycobacterium smegmatis atR17 assessed as decrease in drug resistance development at 200 nmol/disc after 2 to 3 days by paper disc method; format: functional, organism-based; procedure, shortened: as §3
[21] = test system: Mycolicibacterium smegmatis MC2 155; assay: Inhibition of STPK in Mycobacterium smegmatis MC2 155 expressing aminoglycoside phophotransferase-8 assessed as growth inhibition at 5 nmol/disk after 18 hrs in presence of kanamycin by paper disk method
[22] = test system: Mycolicibacterium smegmatis; assay: Antimycobacterial activity against Mycobacterium smegmatis atR1 assessed as decrease in drug resistance development at 40 nmol/disc after 2 to 3 days by paper disc method; format: functional, organism-based; procedure, shortened: as §3
[23] = test system: Mycolicibacterium smegmatis; assay: Antimycobacterial activity against Mycobacterium smegmatis atR2 assessed as decrease in drug resistance development at 40 nmol/disc after 2 to 3 days by paper disc method; format: functional, organism-based; procedure, shortened: as §3
[24] = test system: Mycolicibacterium smegmatis; assay: Antimycobacterial activity against Mycobacterium smegmatis atR11 assessed as decrease in drug resistance development at 40 nmol/disc after 2 to 3 days by paper disc method; format: functional, organism-based; procedure, shortened: as §3
[25] = test system: Mycolicibacterium smegmatis; assay: Antimycobacterial activity against Mycobacterium smegmatis atR8 assessed as decrease in drug resistance development at 40 nmol/disc after 2 to 3 days by paper disc method; format: functional, organism-based; procedure, shortened: as §2
[26] = test system: Mycolicibacterium smegmatis; assay: Antimycobacterial activity against Mycobacterium smegmatis atR10 assessed as decrease in drug resistance development at 40 nmol/disc after 2 to 3 days by paper disc method; format: functional, organism-based; procedure, shortened: as §3
[27] = test system: Mycolicibacterium smegmatis; assay: Antimycobacterial activity against Mycobacterium smegmatis atR14 assessed as decrease in drug resistance development at 40 nmol/disc after 2 to 3 days by paper disc method; format: functional, organism-based; procedure, shortened: as §3
[28] = test system: Mycolicibacterium smegmatis; assay: Antimycobacterial activity against Mycobacterium smegmatis atR17 assessed as decrease in drug resistance development at 40 nmol/disc after 2 to 3 days by paper disc method; format: functional, organism-based; procedure, shortened: as §3
[29] = test system: Mycolicibacterium smegmatis; assay: Antimycobacterial activity against Mycobacterium smegmatis atR19 assessed as decrease in drug resistance development at 40 nmol/disc after 2 to 3 days by paper disc method; format: functional, organism-based; procedure, shortened: as §3
[30] = test system: Mycolicibacterium smegmatis; assay: Antimycobacterial activity against Mycobacterium smegmatis atR33 assessed as decrease in drug resistance development at 40 nmol/disc after 2 to 3 days by paper disc method; format: functional, organism-based; procedure, shortened: as §3
[31] = test system: Mycolicibacterium smegmatis; assay: Antimycobacterial activity against Mycobacterium smegmatis atR37 assessed as decrease in drug resistance development at 40 nmol/disc after 2 to 3 days by paper disc method; format: functional, organism-based; procedure, shortened: as §2
[32] = test system: Mycolicibacterium smegmatis; assay: Antimycobacterial activity against Mycobacterium smegmatis atR40 assessed as decrease in drug resistance development at 40 nmol/disc after 2 to 3 days by paper disc method; format: functional, organism-based; procedure, shortened: as §2
[33] = test system: Mycolicibacterium smegmatis MC2 155; assay: Inhibition of STPK in Mycobacterium smegmatis MC2 155 expressing aminoglycoside phophotransferase-8 assessed as growth inhibition at 100 nmol/disk after 18 hrs in presence of kanamycin by paper disk method
[34] = test system: Mycolicibacterium smegmatis; assay: Antimycobacterial activity against Mycobacterium smegmatis atR10 assessed as decrease in drug resistance development at 10 nmol/disc after 2 to 3 days by paper disc method; format: functional, organism-based; procedure, shortened: as §3
[35] = test system: Mycolicibacterium smegmatis; assay: Antimycobacterial activity against Mycobacterium smegmatis atR17 assessed as decrease in drug resistance at 10 nmol/disc after 2 to 3 days by paper disc method; format: functional, organism-based; procedure, shortened: as §3
[36] = test system: Mycolicibacterium smegmatis; assay: Antimycobacterial activity against Mycobacterium smegmatis atR40 assessed as decrease in drug resistance development at 2 ug/disc after 2 to 3 days by paper disc method; format: functional, organism-based; procedure, shortened: as §2
[37] = test system: Mycolicibacterium smegmatis; assay: Antimycobacterial activity against Mycobacterium smegmatis atR2 assessed as decrease in drug resistance development at 2 ug/disc after 2 to 3 days by paper disc method; format: functional, organism-based; procedure, shortened: as §3
[38] = test system: Mycolicibacterium smegmatis; assay: Antimycobacterial activity against Mycobacterium smegmatis atR19 assessed as decrease in drug resistance development at 2 ug/disc after 2 to 3 days by paper disc method; format: functional, organism-based; procedure, shortened: as §3

Compound | inhibition zone (IZ) [1] [mm] | MIC [2] [µM] | MIC [3] [µM] | MIC [4] [µM] | MIC [5] [µg/mL] | MIC [6] [µg/mL] | MIC [7] [µg/mL] | MIC [8] [µg/mL] | MIC [9] [µg/mL] | MIC [10] [µg/mL] | MIC [11] [µg/mL] | MIC [12] [µg/mL] | MIC [13] [µg/mL] | MIC [14] [µg/mL] | MIC [15] [µg/mL] | MIC [16] [µg/mL] | also measured
c1cn(-c2nnc3nccn3n2)cn1 | 12.8 | 134 (≈ 25 µg/mL) | 171 (≈ 32 µg/mL) | 134 (≈ 25 µg/mL) | 32 (≈ 171 µM) | 32 (≈ 171 µM) | 32 (≈ 171 µM) | 32 (≈ 171 µM) | 32 (≈ 171 µM) | 32 (≈ 171 µM) | 32 (≈ 171 µM) | 32 (≈ 171 µM) | 32 (≈ 171 µM) | 32 (≈ 171 µM) | 32 (≈ 171 µM) | 32 (≈ 171 µM) | Activity [17]: inactive; Activity [18]: inactive; Activity [19]: inactive; Activity [20]: inactive
Cc1cc(C)n(-c2nnc3ncc(Sc4ccccc4)n3n2)n1 |  | 3.1 (≈ 1 µg/mL) | 99 (≈ 32 µg/mL) | 61.8 (≈ 20 µg/mL) | > 64 | > 64 | > 64 | > 64 | > 64 | > 64 | > 64 | > 64 | > 64 | > 64 | > 64 | > 64 | inhibition zone (IZ) [21]: 11.5 mm; Activity [22]: inactive; Activity [23]: inactive; Activity [24]: inactive; Activity [25]: inactive; Activity [26]: inactive; Activity [27]: inactive; Activity [28]: inactive; Activity [29]: inactive; Activity [30]: inactive; Activity [31]: inactive; Activity [32]: inactive
COc1ccc(OC)c(Sc2cnc3nnc(-n4nc(C)cc4C)nn23)c1 |  |  |  |  |  |  |  |  |  |  |  |  |  |  |  |  | inhibition zone (IZ) [33]: 9.3 mm
CCCCCCCNc1nnc2ncc(Sc3ccccc3)n2n1 | 12 |  |  |  |  |  |  |  |  |  |  |  |  |  |  |  | 
O=C1c2c(O)ccc(O)c2C(=O)c2c(NCCNCCO)ccc(NCCNCCO)c21 |  |  |  |  |  |  |  |  |  |  |  |  |  |  |  |  | Activity [34]: inactive; Activity [35]: inactive
CC1COc2c(N3CCN(C)CC3)c(F)cc3c(=O)c(C(=O)O)cn1c23 (centres undefined) |  |  |  |  |  |  |  |  |  |  |  |  |  |  |  |  | Activity [36]: inactive; Activity [37]: inactive; Activity [38]: inactive
